Assay outcomes as filed in PubChem BioAssay.
E-selectin induc = induces E-selectin expression in human endothelial cells; HUVEC E-selectin immunofluorescence imaging; normalized: neutral wells 0, TNF-alpha wells 100; activation, % at 7.58 µM; 260,000 tested, 0.37% active;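 active means mean E-selectin-positive cell signal at least 10% of the positive control, reached in at least 60% of replicates, without over 20% cell loss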
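Read-out basis: % PE-positive cells; Test system: HUVEC primary endothelial cells; Technique: immunofluorescence imaging; Dosing: single-point compound dose.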
ERAP1 HTS inh = inhibitors of human ERAP1 aminopeptidase; Q9NZ08; recombinant ERAP1, Leu-AMC fluorescence, 60 min; inhibition, % at 10.7 µM; 340,000 tested, 0.15% active; AID 652197;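 active means mean replicate inhibition of at least 30%, or all replicates individually reaching that 30% level; inactive means mean below 30% and not every replicate reaching it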;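 further: 0% = neutral control wells and 100% = L-leucinethiol positive control wells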
Ecoli rRNA inh = selective bacterial rRNA inhibition in E. coli. E. coli WT GFP vs humanized-ribosome RFP mutants, fluorescence, 24 h; stronger effect = lower value; DMSO median 0, no signal -100. GFP signal change (wild-type ribosome), % (no concentration beside the values). 350,000 tested, 1.6% active. AID 720706;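 active means significant combined selectivity score with lowered wild-type GFP, culture density cut under 30%, mutant RFP and density less affected; inactive means any of these conditions unmet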
S100A4 MyoIIA = inhibitors of human S100A4 binding to myosin IIA peptide; P26447; S100A4/TAMRA-MyoIIA peptide fluorescence polarization; 360,000 tested, 0.14% active; inhibition, % at 10.7 µM;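 active means mean inhibition of at least 70% across replicates, with every replicate also reaching that level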
Target sequence (P26447 whole entry, looked up): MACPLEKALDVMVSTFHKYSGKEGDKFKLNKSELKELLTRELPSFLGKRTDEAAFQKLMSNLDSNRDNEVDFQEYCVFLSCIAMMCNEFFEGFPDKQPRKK
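Material: S100A4 monomer protein | Medium: HEPES pH 7.2 with CaCl2, KCl, NaCl, DTT, Triton | Reagent: Labelled myosin peptide probe, 5 nM | Doses: One dose per compound | Times: 5 min incubation before reading | Benchmarks: Neutral control DMSO, positive control TFP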
AF4-AF9 inh = MLL-AF4/AF9 protein interaction inhibition; P42568; AlphaScreen, biotin-AF4 peptide binding to FLAG-AF9; inhibition, % at 10 µM; 350,000 tested, 0.47% active;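 active means every replicate reaching a set inhibition limit, whatever the replicate mean, cut at about 25% in these data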;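 further: 0% = plate neutral control median and 100% = total signal loss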
SIRT5 block = blocks human SIRT5 desuccinylation of peptide | Q9NXA8 | Purified SirT5, succinyl-peptide AMC, trypsin-coupled fluorescence | inhibition, % at 15 µM | 330,000 tested, 1.1% active; in the data active means inhibition above about 15%
Target sequence (Q9NXA8 whole entry, looked up): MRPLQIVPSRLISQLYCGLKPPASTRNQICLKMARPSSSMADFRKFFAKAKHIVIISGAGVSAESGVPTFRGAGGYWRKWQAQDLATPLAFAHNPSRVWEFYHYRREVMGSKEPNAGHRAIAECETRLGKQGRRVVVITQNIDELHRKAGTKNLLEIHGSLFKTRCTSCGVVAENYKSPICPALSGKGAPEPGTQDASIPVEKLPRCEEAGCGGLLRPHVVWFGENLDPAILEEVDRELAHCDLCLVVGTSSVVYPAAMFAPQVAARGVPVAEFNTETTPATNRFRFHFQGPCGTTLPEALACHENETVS
Active calls of the source: *; ? = inconclusive; nt = no result shown. Sampled rows, rich in hits. Any-hit rate of the full collection: about 3.4%.

SMILES	E-selectin induc	ERAP1 HTS inh	Ecoli rRNA inh	S100A4 MyoIIA	AF4-AF9 inh	SIRT5 block
COc1cccc(NC(=O)c2cccc(C(=O)Nc3cccc(OC)c3)c2)c1	nt	-1	7	0	4	-2
CN(C)C(=O)c1cc(C(=O)c2ccc(C(F)(F)F)cc2F)c[nH]1	0	-1	9	-7	-2	34*
COc1ccc2c3c(n(C)c2c1)[C@H](CO)N(C(=O)CC1CC1)CC31CN(C(=O)C2CC2)C1	nt	nt	-3	nt	nt	nt
COc1ccc2c3c(n(C)c2c1)[C@@H](CO)N(Cc1ccccc1F)CC31CCN(CC2CC2)CC1	-1	-4	-3	2	33*	1
C[C@H]1CN([C@@H](C)CO)S(=O)(=O)c2ccc(C#CC3CC3)cc2O[C@@H]1CN(C)C(=O)Cc1ccncc1	0	0	1	-20	3	18*
CCCC(=O)Nc1ccc2c(c1)OC[C@H](C)N(S(=O)(=O)c1cn(C)cn1)C[C@@H](C)[C@@H](OC)CN(C)C2=O	0	-5	4	18	-1	1
C[C@@H]1CN([C@H](C)CO)C(=O)c2cc(NS(=O)(=O)c3ccc(Cl)cc3)ccc2O[C@@H](C)CCCCO[C@@H]1CN(C)C(=O)CCC(F)(F)F	1	1	-1	2	-2	14
COc1ccc(S(=O)(=O)N(C)C[C@H]2OCCCC[C@@H](C)Oc3ccc(NC(=O)Nc4ccc(F)cc4)cc3C(=O)N([C@H](C)CO)C[C@H]2C)cc1	0	0	5	3	1	16*
C[C@H](CO)N1C[C@H](C)[C@@H](CN(C)C(=O)Nc2ccc(F)cc2)OCCCC[C@H](C)Oc2ccc(NC(=O)Nc3ccc4c(c3)OCO4)cc2C1=O	0	-2	1	-35	49*	7
COC(=O)Cc1c(O)ccn(Cc2ccc(Cl)c(Cl)c2)c1=O	0	-3	-21*	-3	-2	-3
Cc1ccc(S(=O)(=O)N2CCOCC2)cc1-c1n[nH]c(=S)n1-c1ccccc1	0	46*	0	-4	-5	0
COc1cc(C(=O)N=c2sccn2C)c([N+](=O)[O-])cc1OC	0	45*	16	-2	-1	-6
O=C(O)c1cccc(Cn2c(Cl)c(/C=N/NC(=O)c3cc4ccccc4cc3O)sc2=O)c1	0	nt	21	-1	3	24*
Nc1n[nH]c(C2CC2)c1N=Nc1ccc(Cl)cc1	0	-1	-9	6	5	-1
Cc1ccc(-c2ccc3c(c2)O[C@H](CN(C)Cc2cccnc2)[C@H](C)CN([C@H](C)CO)S3(=O)=O)cc1	0	1	-46	3	9	18*
C[C@@H]1CN(C)C(=O)Cc2cc(N)ccc2O[C@H]1CN(C)C(=O)OC(C)(C)C	nt	nt	-2	nt	nt	nt
O=C(N[C@H]1CC[C@H](CCNS(=O)(=O)c2ccccc2Cl)O[C@@H]1CO)c1ccccc1	1	3	1	-6	0	18*
CC(C)NC(=O)Nc1ccc2c(c1)C(=O)N([C@H](C)CO)C[C@@H](C)[C@@H](CN(C)C(=O)Nc1ccc(C(F)(F)F)cc1)OCCCC[C@@H](C)O2	0	-3	2	-3	-1	1
CCN(CC)C(=O)c1ncn(C)c1C(=O)N(CC)CC	nt	107*	-8	-5	-5	nt
C/C(=N\Nc1cc(-c2ccccc2)nc(-c2ccccc2)n1)c1ccc(O)c(C)c1	nt	1	-2	2	18	nt
COCC(=O)Nc1ccc2c(c1)[C@@H]1C[C@@H](CC(=O)NCC3CC3)O[C@@H](CO)[C@@H]1O2	0	0	0	-3	-1	-2
COc1cc(/C=N/Nc2ncnc3sc4c(c23)CCC4)ccc1O	0	-3	-20*	2	0	-8
CNC[C@@H]1OCCCC[C@@H](C)Oc2ccc(NS(=O)(=O)c3cccs3)cc2C(=O)N([C@H](C)CO)C[C@H]1C	0	3	2	101*	-29	5
CC[C@@H]1CC=CC[C@@H](C)Oc2ccccc2C(=O)N(C)[C@H](Cc2ccccc2)C(=O)N1 (mixture of isomers)	nt	nt	-4	nt	nt	nt
O=C(c1ccc(Cl)cc1)C1CCCN(C(=O)c2csnn2)C1 (centres undefined)	nt	0	-10	1	1	112*
SMILES	E-selectin induc	ERAP1 HTS inh	Ecoli rRNA inh	S100A4 MyoIIA	AF4-AF9 inh	SIRT5 block
C/C(=N/NS(=O)(=O)c1cccc([N+](=O)[O-])c1)c1ccncc1	28*	-3	16	0	-3	0
CCc1ccc([C@@H]2CC=C(C(=O)O)CN2S(=O)(=O)c2ccc(C)cc2)cc1	nt	-5	-23*	-1	1	nt
COc1ccc(S(=O)(=O)Nc2ccc3c(c2)C(=O)N([C@H](C)CO)C[C@H](C)[C@@H](CN(C)Cc2ccccc2)O3)cc1	0	-1	0	2	1	-3
CCCNC(=O)N1[C@H](CO)[C@H](c2ccc(-c3ccccc3)cc2)[C@@H]1CNC(C)=O	0	nt	-7	nt	nt	nt
COc1ccc(NCC(O)Cn2c(C)c(C)c3ccccc32)cc1 (centres undefined)	-1	1	-40*	2	21	-3
CN(C)C(=O)[C@@H]1[C@@H](CO)[C@@H]2Cn3c(ccc(-c4ccncc4)c3=O)[C@@H]2N1Cc1ccccc1	0	0	0	9	-2	5
O=C(c1ccc(N2CCCCC2)c([N+](=O)[O-])c1)N1CCN(S(=O)(=O)c2ccccc2)CC1	0	2	-16	-1	8	-2
CN1/C(=C\C=C2/SC(=S)NC2=O)C(C)(C)c2ccccc21	?	-3	20	104*	7	-1
Cc1ccc(S(=O)(=O)N2[C@@H](c3ccc(Cl)cc3)C(C(=O)O)=CC[C@H]2c2cccs2)cc1	0	1	-29*	-9	-20	nt
CN(C)CC(=O)N[C@H]1CC[C@@H](CCNS(=O)(=O)c2ccccc2)O[C@@H]1CO	0	1	2	23	-1	2
O=C(Nc1cccc(Cl)c1)N1N=CCC1c1ccccc1 (centres undefined)	0	1	-27*	-3	-3	5
CN1CCN(S(=O)(=O)c2cccc(C(=O)N(C)CC(=O)Nc3ccc(F)c(F)c3F)c2)CC1	nt	99*	9	-12	0	-4
CCN(Cc1ccccc1)S(=O)(=O)c1cc(C(=O)NC2CCCCCC2)ccc1OC	nt	-1	-11	-1	0	3
CCC(=O)N1[C@H](CO)[C@H](c2ccc(-c3cccc(F)c3)cc2)[C@H]1CNC(C)=O	0	nt	-4	nt	nt	nt
COC(=O)c1sc(N2C(=O)C(=O)/C(=C(/O)c3ccccc3)C2c2ccco2)nc1C (centres undefined)	nt	5	-34*	-15	0	5
CCNC(=O)C[C@H]1CC[C@@H]2[C@H](COC[C@@H](O)CN2Cc2ccncc2)O1	0	nt	3	nt	nt	nt
Cc1cc(Cl)ccc1NNC(=O)CCc1ccccc1	0	6	-29*	-2	3	-3
